Source: ChEMBL document CHEMBL3603782, “Antimalarial benzoheterocyclic 4-aminoquinolines: Structure-activity relationship, in vivo evaluation, mechanistic and bioactivation studies” (Bioorg Med Chem, 2015)
Active and inactive are the calls of the source. No cut-off for these calls is given here.

Assays:
[1] = system: Plasmodium falciparum; experiment: Resistance index, ratio of IC50 for multidrug-resistant Plasmodium falciparum K1 to IC50 for Plasmodium falciparum W2; assay type: functional
[2] = system: Plasmodium falciparum; experiment: Antiplasmodial activity against chloroquine-sensitive Plasmodium falciparum NF54 infected in human erythrocytes after 48 hrs by [3H]-hypoxanthine incorporation assay; assay type: functional, organism-based
How it was run: (§1)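 Modified [3H]-hypoxanthine incorporation assay against P. falciparum NF54 (sensitive) and K1 (multidrug-resistant). Values are means of ≥2 or ≥3 independent experiments. The resistance index is the K1 IC50 divided by the NF54 IC50.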

[3] = system: Plasmodium falciparum; experiment: Resistance index, ratio of IC50 for multidrug-resistant Plasmodium falciparum K1 to IC50 for chloroquine-sensitive Plasmodium falciparum NF54; assay type: functional; how it was run: as §1
[4] = system: CHO; experiment: Cytotoxicity against CHO cells by MTT assay; assay type: cell-based; conditions: Cricetulus griseus
How it was run: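 CHO cells, MTT assay. Stocks 20 mg/mL in DMSO, diluted in complete medium; undissolved samples tested as suspensions. Emetine served as reference (10-fold dilutions, 6 concentrations, lowest 0.001 µg/mL). IC50 derived from full dose–response curves by non-linear fitting.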

[5] = Selectivity index, ratio of IC50 for CHO cells to IC50 for chloroquine-sensitive Plasmodium falciparum NF54; assay type: toxicity, cell-based; conditions: hamster, read-out: Ratio IC50
[6] = Inhibition of beta haematin formation after 5 to 6 hrs by pyridine-ferrichrome method; assay type: physicochemical
How it was run: (§2)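 Modified β-haematin inhibition assay. Compounds from DMSO stocks, 0–1000 µM final, in duplicate. NP-40 added (30.55 µM). Haematin suspension added to give 0.5 M acetate pH 4.8 and 100 µM haematin, then incubated 5–6 h at 37 °C. Free haeme detected with pyridine/H2O/acetone/0.2 M HEPES pH 7.4 reagent (final pyridine ~5% v/v) plus acetone, and absorbance read.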

[7] = Metabolic stability in human liver microsomes assessed as compound remaining at […] after 30 mins by HPLC-MS/MS analysis in presence of NADPH; assay type: ADME; conditions: read-out: Stability
[8] = Metabolic stability in BALB/c mouse liver microsomes assessed as compound remaining at […] after 30 mins by HPLC-MS/MS analysis in presence of NADPH; assay type: ADME; conditions: read-out: Stability
[9] = system: Plasmodium berghei; experiment: Antimalarial activity against GFP-transfected Plasmodium berghei ANKA infected in mouse assessed as reduction in parasitemia at 50 mg/kg, po qd administered for 4 days measured on day 4 post last dose by flow cytometric analysis relative to control; assay type: functional; parameters: scale not given: the % may be the effect or the level left
[10] = system: Plasmodium berghei; experiment: Antimalarial activity against GFP-transfected Plasmodium berghei ANKA infected in mouse assessed as reduction in parasitemia at 50 mg/kg, po by flow cytometric analysis relative to control; assay type: functional; parameters: scale not given: the % may be the effect or the level left
[11] = system: Plasmodium berghei; experiment: Antimalarial activity against GFP-transfected Plasmodium berghei ANKA infected in mouse assessed as reduction in parasitemia at 10 mg/kg, po qd administered for 4 days measured on day 4 post last dose by flow cytometric analysis relative to control; assay type: functional; parameters: scale not given: the % may be the effect or the level left
[12] = system: Plasmodium berghei; experiment: Antimalarial activity against GFP-transfected Plasmodium berghei ANKA infected in mouse assessed as mean survival days at 50 mg/kg, po qd administered for 4 days; assay type: functional
How it was run: (§3)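 Mice (n = 3) infected with GFP-transfected P. berghei ANKA. Compound given orally, dissolved in a vehicle containing ethanol and diluted 10× with water. Multi-dose arms were dosed once daily on four consecutive days (4, 24, 48, 72 h post-infection). Parasitaemia was measured by flow cytometry, detection limit 0.1%. Activity is % reduction relative to controls. Survival was followed for 30 days.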

[13] = system: Plasmodium berghei; experiment: Antimalarial activity against GFP-transfected Plasmodium berghei ANKA infected in mouse assessed as mean survival days at 50 mg/kg, po; assay type: functional; how it was run: as §3
[14] = system: Plasmodium berghei; experiment: Antimalarial activity against GFP-transfected Plasmodium berghei ANKA infected in mouse assessed as mean survival days at 10 mg/kg, po qd administered for 4 days; assay type: functional; how it was run: as §3
[15] = system: Plasmodium berghei; experiment: Antimalarial activity against GFP-transfected Plasmodium berghei ANKA infected in mouse assessed as cure rate at 50 mg/kg, po qd administered for 4 days measured over 30 days; assay type: functional, organism-based
[16] = system: Mus musculus; experiment: Toxicity in mouse infected with GFP-transfected Plasmodium berghei ANKA at 50 mg/kg, po qd administered for 4 days measured over 30 days; assay type: organism-based; conditions: in vivo, 720 h
[17] = system: Plasmodium berghei; experiment: Antimalarial activity against GFP-transfected Plasmodium berghei ANKA infected in mouse assessed as cure rate at 10 mg/kg, po qd administered for 4 days measured over 30 days; assay type: functional, organism-based
[18] = system: Plasmodium berghei; experiment: Antimalarial activity against GFP-transfected Plasmodium berghei ANKA infected in mouse assessed as mean survival days at 30 mg/kg, po qd administered for 4 days; assay type: functional; how it was run: as §3
[19] = Drug metabolism assessed as ratio of sum of compound adduct peak area to clozapine adduct peak area by GSH trapping method; assay type: physicochemical
[20] = Stability of the compound by potassium cyanide trapping method; assay type: physicochemical
[21] = Stability of the compound by methoxylamine trapping method; assay type: physicochemical
[22] = system: Plasmodium falciparum; experiment: Antiplasmodial activity against multidrug-resistant Plasmodium falciparum K1 infected in human erythrocytes after 48 hrs by [3H]-hypoxanthine incorporation assay; assay type: functional, organism-based; how it was run: as §1
[23] = Lipophilicity, log P of the compound; assay type: physicochemical; conditions: octanol/water
[24] = Inhibition of beta haematin formation at 1000 uM after 5 to 6 hrs by pyridine-ferrichrome method; assay type: physicochemical; how it was run: as §2

SMILES | Ratio IC50 [1] | IC50 [2] [µM] | Ratio IC50 [3] | IC50 [4] [µM] | selectivity ratio [5] | IC50 [6] [µM] | remaining at 0.5 h [7] [%] | remaining at 0.5 h [8] [%] | IC50 [22] [µM] | logP [23] | further results
Clc1ccc2c(Nc3ccc4oc(NCCN5CCCC5)nc4c3)ccnc2c1 | 2.75 | 0.015 | 3.73 | 4.9 | 327 | 91.5 | 62 | 81 | – | – | Activity [9]: 99.8%; Activity [10]: 99.5%; Activity [11]: 99.8%; MSD [12]: >30 days; MSD [13]: 23.3 days; MSD [14]: >30 days; Activity [15]: Active; Activity [16]: Non-toxic; Activity [17]: Active
CCN(CC)CCCC(C)Nc1ccnc2cc(Cl)ccc12 (stereo not given) [CHLOROQUINE] | – | – | – | – | – | – | – | – | – | – | Activity [11]: 99.9%; MSD [14]: 16 days; MSD [18]: 24 days
CC(C)(C)Nc1nc2cc(Nc3ccnc4cc(Cl)ccc34)ccc2s1 | 0.79 | – | – | – | – | – | – | – | – | – | Ratio [19]: 0.74; Stability [20]: Unstable; Stability [21]: Unstable
CN(C)CCCNc1nc2cc(Nc3ccnc4cc(Cl)ccc34)ccc2o1 | – | 0.019 | 7.84 | 12.6 | 665 | 174 | 78 | 44 | 0.149 | 3.44 | –
Clc1ccc2c(Nc3ccc4oc(NCCN5CCCCC5)nc4c3)ccnc2c1 | – | 0.01 | 2.4 | 7.58 | 758 | 89 | 71 | 41 | 0.024 | 4.11 | Activity [9]: 99.9%; MSD [12]: 27 days
CCNc1nc2cc(Nc3ccnc4cc(Cl)ccc34)ccc2[nH]1 | 0.5 | – | – | – | – | – | – | – | – | – | Stability [20]: Unstable; Stability [21]: Unstable
O=[N+]([O-])c1ccc2oc(NCCN3CCCC3)nc2c1 | – | 1.64 | – | – | – | – | – | – | 2.93 | – | inhibition (INH) [24]: Not Active
Clc1ccc2c(Nc3ccc4oc(NCCCN5CCOCC5)nc4c3)ccnc2c1 | – | 0.039 | 2.05 | 13.7 | 351 | 80.1 | 27 | 26 | 0.08 | 3.09 | –
CN1CCN(c2nc3cc([N+](=O)[O-])ccc3o2)CC1 | – | > 20 | – | – | – | – | – | – | > 20 | – | inhibition (INH) [24]: Not Active
CCN(CC)CCCNc1nc2cc(Nc3ccnc4cc(Cl)ccc34)ccc2o1 | – | 0.014 | 6.07 | 6.37 | 455 | 165 | 70 | 70 | 0.085 | 4.12 | –
Clc1ccc2c(Nc3ccc4sc(NCCN5CCOCC5)nc4c3)ccnc2c1 | 0.63 | – | – | – | – | – | – | – | – | – | Ratio [19]: 1.13
Clc1ccc2c(Nc3ccc4sc(NCCN5CCCCC5)nc4c3)ccnc2c1 | 0.54 | – | – | – | – | – | – | – | – | – | Ratio [19]: 0.88
